Converted amounts (≈) assume the structure as drawn.
Columns and labels:
Escherichia coli [1] = experiment: Inhibition of Escherichia coli DdlB assessed as residual activity at 500 uM
In short: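 Endpoint phosphate-release assay using purified DdlB with 500 µM test compound, 700 µM D-Ala, 500 µM ATP, in 38.5 mM Hepes pH 8.0 with MgCl2, (NH4)2SO4 and 5% DMSO. Run 30 min at 37 °C, then Biomol reagent and A650 read. Residual activity relative to an uninhibited assay. Mean of two independent experiments.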

[2] = Inhibition of Escherichia coli DdlB
In short: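 Purified E. coli DdlB in 38.5 mM Hepes pH 8.0, 3.25 mM MgCl2, 6.5 mM (NH4)2SO4, 700 µM D-Ala, 500 µM ATP, 5% DMSO, with a range of inhibitor concentrations. Incubated 30 min at 37 °C. Released phosphate detected by Biomol reagent, A650 after 5 min. IC50 taken from residual activity versus no-inhibitor control. Means of two independent experiments.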

Escherichia coli [3] = experiment: Antibacterial activity against Escherichia coli 1411; format: functional
In short: (§1)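 Broth microdilution MIC in IsoSensitest broth; inoculum 10⁴ cells per mL for E. coli, 10⁶ cells per mL for S. aureus. Compounds in 2-fold dilution series prepared in 50% DMSO. Incubated 16 h at 37 °C with OD600 read every 10 min, shaken 30 s before each read. MIC = lowest concentration preventing growth.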

Escherichia coli [4] = experiment: Antibacterial activity against acrAB deficient Escherichia coli 1411; format: functional; in short: as §1
Staphylococcus aureus = experiment: Antibacterial activity against Staphylococcus aureus 8325-4; format: functional; in short: as §1

SMILES	Activity (Escherichia coli [1]) [%]	IC50 [2] [µM]	MIC (Escherichia coli [3]) [µg/mL]	MIC (Escherichia coli [4]) [µg/mL]	MIC (Staphylococcus aureus) [µg/mL]
CN(C)CCNC(=O)NNC(=O)Nc1ccccc1	2	–	–	–	–
CC(C)(C)OC(=O)/N=N/C(=O)NCCCl	7	–	–	–	–
CC(C)c1ccc(NC(=O)/N=N/C(=O)NCCCl)cc1	–	49	> 256	> 256	> 256
CCOC(=O)/N=N/C(=O)Nc1ccc([N+](=O)[O-])cc1	40	–	–	–	–
CN(C)CCNC(=O)/N=N/C(=O)Nc1ccccc1	–	> 500	–	–	–
O=C(/N=N/C(=O)NCc1ccncc1)NCCCl	–	236	128 (≈ 475 µM)	128 (≈ 475 µM)	> 256
N[C@@H]1CONC1=O [CYCLOSERINE]	–	314	16 (≈ 157 µM)	16 (≈ 157 µM)	32 (≈ 313 µM)
CCOC(=O)NNC(=O)Nc1ccccc1	1	–	–	–	–
CCOC(=O)NNC(=O)Nc1ccc(F)cc1	0	–	–	–	–
CCOC(=O)/N=N/C(=O)Nc1cccc(Cl)c1	33	–	–	–	–
O=C(NCc1cccnc1)NNC(=O)Nc1ccccc1	0	–	–	–	–
CCOC(=O)NNC(=O)Nc1cccc(Cl)c1	0	–	–	–	–
O=C(/N=N/C(=O)Nc1cccc(Cl)c1)NCc1cccnc1	–	15	64 (≈ 201 µM)	64 (≈ 201 µM)	256 (≈ 806 µM)
O=C(/N=N/C(=O)Nc1ccccc1)NCc1ccncc1	–	106	64 (≈ 226 µM)	32 (≈ 113 µM)	128 (≈ 452 µM)
CCOC(=O)NNC(=O)Nc1ccc([N+](=O)[O-])cc1	1	–	–	–	–
CCOC(=O)/N=N/C(=O)Nc1ccccc1	1	–	–	–	–

SMILES	Activity (Escherichia coli [1]) [%]	IC50 [2] [µM]	MIC (Escherichia coli [3]) [µg/mL]	MIC (Escherichia coli [4]) [µg/mL]	MIC (Staphylococcus aureus) [µg/mL]
O=C(/N=N/C(=O)Nc1ccccc1)NCc1ccccn1	–	111	64 (≈ 226 µM)	64 (≈ 226 µM)	64 (≈ 226 µM)
O=C(/N=N/C(=O)Nc1ccc(F)cc1)NCc1ccncc1	–	73	64 (≈ 212 µM)	64 (≈ 212 µM)	128 (≈ 425 µM)
O=C(/N=N/C(=O)Nc1ccccc1)NCc1cccnc1	–	36	64 (≈ 226 µM)	64 (≈ 226 µM)	128 (≈ 452 µM)
COC(=O)NNC(=O)NC1CCCCC1	1	–	–	–	–
O=C(/N=N/C(=O)Nc1cccc(Cl)c1)NCc1ccncc1	–	33	64 (≈ 201 µM)	64 (≈ 201 µM)	64 (≈ 201 µM)
O=C(/N=N/C(=O)NC1CCCCC1)NCc1ccncc1	–	121	256 (≈ 885 µM)	256 (≈ 885 µM)	128 (≈ 442 µM)
CCOC(=O)/N=N/C(=O)Nc1ccc(F)cc1	37	–	–	–	–
CC(C)(C)c1ccc(NC(=O)/N=N/C(=O)NCc2ccncc2)cc1	–	> 500	–	–	–
COC(=O)/N=N/C(=O)NCCCl	7	–	–	–	–
O=C(/N=N/C(=O)NCc1cccnc1)NCc1cccnc1	–	123	> 256	> 256	> 256
CCC(C)c1ccc(NC(=O)/N=N/C(=O)NCCCl)cc1 (stereo not drawn)	–	25	> 256	> 256	> 256
O=C(/N=N/C(=O)NCCCl)NCCCl	–	133	> 256	> 256	> 256
O=C(/N=N/C(=O)NCc1ccccn1)NCCCl	–	119	> 256	> 256	> 256
O=C(NCc1cccnc1)NNC(=O)Nc1cccc(Cl)c1	3	–	–	–	–
COC(=O)NNC(=O)NCCCl	5	–	–	–	–
